This note sets out measurements from publication PMC6993113 (Journal of medicinal chemistry, 2017).

Data set [1] addresses recombinant human BRD4 BD1 (Homo sapiens, UniProt O60885). Put plainly: Competitive fluorescence-polarization binding assay, BRD4 BD1. The note with it: for Ki: BRD4 BD1 Ki, FP competitive binding, Tables 1, 2, 7 and text.
Data set [2] has as its target recombinant human BRD4 BD2 (Homo sapiens, UniProt O60885). Put plainly: Competitive fluorescence-polarization binding assay, BRD4 BD2. Particulars: for Ki: BRD4 BD2 Ki, FP competitive binding.
The subject of data set [3] is MV4;11 acute leukemia cell line. Kind of data set: Cell growth inhibition. In kind it is cell-based. The note with it: Homo sapiens, MV4-11, 96 h, read-out: IC50 MV4;11 cell growth inhibition.
Data set [4] concerns MOLM-13 acute leukemia cell line. Put plainly: Cell growth inhibition. The note with it: Homo sapiens, MOLM-13, 96 h, read-out: IC50 MOLM-13 cell growth inhibition. In kind it is cell-based.
For data set [5], the system named is MV4;11 xenograft tumors. Particulars: mouse, in vivo.
Data set [6] in a line: Pharmacokinetics in rats. The note with it: for CL: Rat, PO (25 mg/kg). In kind it is in vivo, Sprague Dawley rats. The procedure, abridged:
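Sprague Dawley rats got test compound iv at 5 mg/kg or orally at 25 mg/kg in a vehicle of 20% (v/v) PCP and 70% (v/v) PBS. Blood (100 μL) was drawn by catheter at 0, 5, 15 and 30 min and 1, 2, 4, 6, 8 and 24 hr, then spun at 15 000 rpm for 10 min. Plasma was stored at −80 °C and assayed by validated LC–MS/MS. Parameters were derived noncompartmentally.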

The target in data set [7] is all other 371 kinases. Put plainly: DiscoverX KINOMEscan kinase screening, remaining panel. It is filed as binding, human. The note with it: read-out: IC50 against all other 371 kinases.
In data set [8] the test system is c-Myc. Kind of data set: Western blot of c-Myc in MV4. It is filed as cell-based, human. The note with it: MV4;11 cells, 1 h, different concentrations. For orientation: A western blot detects proteins with antibodies after separation by electrophoresis.
In data set [9] the test system is p21. Kind of data set: Western blot of p21 in MV4. In kind it is cell-based, human. The note with it: MV4;11 cells, 24 h.
In data set [10] the test system is PARP. Kind of data set: Western blot of PARP cleavage in MV4. Particulars: MV4;11 cells, 24 h. It is filed as cell-based, human.
Data set [11] can be described thus: Solubility in the dosing vehicle. It is filed as physicochemical. Particulars: 5% DMSO+10% Cremophor+85% saline.
Data set [12] deals with MDA-MB-231 xenograft tumors.
Data set [13] can be described thus: Aqueous solubility. It is filed as physicochemical.
The mark [14] stands for this setting: Table 4 second column as headed.

Where “and” joins values, the source holds several entries; their conditions need not be identical. Identical values can stand only once. Where only a bound is given, the exact number is not on record here.

A word on the IC50: it is the midpoint of a concentration-inhibition curve. For orientation: Ki means a measure of affinity in units of concentration, obtained from inhibition or displacement. Turning to `COc1cc2c(cc1-c1c(C)noc1C)[nH]c1ncnc(-c3c(C)[nH]c4cc(F)ccc34)c12` [Compound 22, 4-(4-(6-Fluoro-2-methyl-1H-indol-3-yl)-6-methoxy-9H-pyrimido[4,5-b]indol-7-yl)-3,5-dimethyl isoxazole], the IC50 in data set [1] came out at 2.3 ± 1.1 nM; in [2], 5.6 ± 1.9 nM; in [3], 5.1 ± 2.8 nM; in data set [4], 51 ± 6 nM. Besides, the Ki in [1] was under 1 nM; in data set [2] (setting [14]), 0.9 ± 0.3 nM; in data set [2] (Tables 1, 2, 7 and text), under 1 nM.

As for `COc1cc2c(cc1-c1c(C)noc1C)[nH]c1nc(C)nc(-c3c(C)ccc4ncccc34)c12` [Compound 33, 4-(6-Methoxy-2-methyl-4-(6-methylquinolin-5-yl)-9H-pyrimido[4,5-b]indol-7-yl)-3,5-dimethyl-isoxazole], the IC50 was 93.8 ± 15.8 nM in data set [1], 36.3 ± 6.9 nM in data set [2], 99 ± 43 nM in [3] and 220 ± 101 nM in [4]. Also, the Ki in data set [1] was found to be 38.4 ± 10.5 nM; in data set [2] (Tables 1, 2, 7 and text), 10.5 ± 1.9 nM.

With `COc1cc2c(cc1-c1c(C)noc1C)[nH]c1ncnc(-n3nnc4ccccc43)c12` [Compound 28, 4-(4-(1H-Benzo[d][1,2,3]triazol-1-yl)-6-methoxy-9H-pyrimido[4,5-b]indol-7-yl)-3,5-dimethylisoxazole], in [1] (FP binding, 1 μM), the “binding to BRD4 BD1 at 1 μM” value is “fails to show any appreciable binding”. In addition, the “binding to BRD4 BD2 at 1 μM” value in data set [2] (FP binding, 1 μM) was “fails to show any appreciable binding”.

Regarding `COc1cc2c(cc1-c1c(C)noc1C)ncc1[nH]c(=O)n([C@H](C)c3ccccn3)c12` [Compound 5, I-BET151, reference compound], the IC50 in [3] came out at 162 ± 112 nM. Besides, the “weight loss or other signs of toxicity” value in data set [5] is recorded as “did not cause weight loss or other signs of toxicity”.

In data set [6], `COc1cc2c(cc1-c1c(C)noc1C)[nH]c1nc(C)nc(-c3ccnc4ccccc34)c12` [Compound 31, 4-(6-Methoxy-2-methyl-4-(quinolin-4-yl)-9H-pyrimido[4,5-b]indol-7-yl)-3,5-dimethylisoxazole] yielded a CL of 14.7 mL/min/kg. For the same molecule, the IC50 in [7] is over 50000 nM. In addition, the “weight loss or other signs of toxicity” value in data set [5] is on record as “did not cause weight loss or other signs of toxicity”; in [12] (mouse, in vivo) it was “did not experience weight loss or other signs of toxicity”. In addition, the “effect on c-Myc protein level” value in data set [8] was “rapid down-regulation of c-Myc at as early as the 1 h time-point and in a dose-dependent manner”. Also, the “effect on p21 protein level” value in [9] is “effective in inducing upregulation of the cell cycle regulator p21”. For the same molecule, the “cleavage of PARP (marker of apoptosis)” value in [10] is given as “cleavage of PARP”. Moreover, the “solubility in the dosing vehicle” value in data set [11] is listed as “readily soluble”. Also, the tumor growth inhibition entry in [12] (MDA-MB-231 xenograft in mice, 40 mg/kg dosing daily, during the treatment period) is “essentially complete tumor growth inhibition”.

What is called Cmax is the maximum level reached in the sampled fluid or tissue. Turning to `COc1cc2c(cc1-c1c(C)noc1C)[nH]c1ncnc(-c3c(C)[nH]c4ccccc34)c12` [Compound 21, 4-(6-Methoxy-4-(2-methyl-1H-indol-3-yl)-9H-pyrimido[4,5-b]indol-7-yl)-3,5-dimethylisoxazole], in data set [6], the CL worked out at 31.7 mL/min/kg. Besides, the Cmax in data set [6] (Sprague Dawley, rat, plasma, po, 25 mg/kg) was 1470 ng/mL and ~3 µM. In addition, in data set [11], the “solubility in the dosing vehicle” value was “difficult to dissolve”. Further, the aqueous solubility result in data set [13] is reported as “poor”.

As to `COc1cc2c(cc1-c1c(C)noc1C)[nH]c1ncnc(-c3c[nH]c4cc(F)ccc34)c12` [Compound 20, 4-(4-(6-Fluoro-1H-indol-3-yl)-6-methoxy-9H-pyrimido[4,5-b]indol-7-yl)-3,5-dimethylisoxazole], the IC50 in data set [1] turned out to be 2.2 ± 1 nM; in [2], 12.2 ± 4.2 nM; in data set [3] it was 76 ± 31 nM; in data set [4] it was 374 ± 52 nM. In addition, the Ki came to 2.6 nM in [1]; 2.6 ± 0.8 nM in data set [2] (setting [14]); 1 nM in data set [2] (Tables 1, 2, 7 and text).

As to `COc1cc2c(cc1-c1c(C)noc1C)[nH]c1ccnc(-c3c(C4CC4)n[nH]c3C)c12` [Compound 6, RX-37, reference compound], the IC50 in data set [3] came out at 20 ± 9 nM.
